ChEMBL document CHEMBL1671740, “Increased temperature enhances the antimicrobial effects of daptomycin, vancomycin, tigecycline, fosfomycin, and cefamandole on staphylococcal biofilms” (2010)
Values after ≈ are worked out from the molar mass of the structure shown. Active and inactive are the calls of the source. The calls are words filed in the database; no cut-off is given here.

Key:
[1] = system: Staphylococcus epidermidis; test: Antimicrobial activity against Staphylococcus epidermidis DSM3269 by […]; type: functional
Staphylococcus aureus [2] = test: Antimicrobial activity against Staphylococcus aureus ATCC 29213 administered as powder at 45 degC after 24 hrs; type: functional; conditions: ATCC 29213, 24 h
Outline: (§1)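 Antimicrobials, as powder or in solution as used for MIC testing, held at 45°C for 1 and 24 h in three independent experiments. MICs were then determined by the CLSI microtiter plate method in cation-adjusted Mueller-Hinton medium, with MHB containing 50 μg/ml calcium for daptomycin. Values are median (range) […] in mg/liter.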

Staphylococcus aureus [3] = test: Antimicrobial activity against Staphylococcus aureus ATCC 29213 by […]; type: functional
[4] = system: Staphylococcus epidermidis; test: Antimicrobial activity against Staphylococcus epidermidis isolate KO8 isolated from healthy human skin by […]; type: functional
Staphylococcus [5] = test: Antimicrobial activity against coagulase-negative Staphylococcus isolated from human preoperative skin by […]; type: functional
Staphylococcus aureus [6] = test: Antimicrobial activity against Staphylococcus aureus isolated from human preoperative skin by […]; type: functional
Staphylococcus aureus [7] = test: Antimicrobial activity against Staphylococcus aureus isolated from human prosthetic joint infection site by […]; type: functional
Staphylococcus [8] = test: Antimicrobial activity against coagulase-negative Staphylococcus isolated from human prosthetic joint infection site by […]; type: functional
[9] = system: Staphylococcus epidermidis; test: Antimicrobial activity against Staphylococcus epidermidis isolate OR1 treated in solution at 45 degC after 24 hrs; type: functional; conditions: isolate OR1, 24 h; outline: as §1
Staphylococcus [10] = test: Antimicrobial activity against Staphylococcus isolates biofilms assessed as change in optical density ratio of biofilms at 50 mg/litre at ambient temperature of 35 degC after 24 hrs relative to baseline; type: functional
Outline: (§2)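 Static microtiter biofilms of 34 clinical S. aureus and CoNS isolates from orthopedic implant infections or preoperative skin, plus reference strains. Inoculum was McFarland 0.5 diluted 1:100 in calcium-supplemented MHB, grown 24 h at 35°C in ambient air. Established biofilms were exposed to drug for 24 h at 35, 40 or 45°C, then formalin-fixed and stained with 1% crystal violet for 5 min, and OD read at 550 nm in quadruplicate.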

Staphylococcus [11] = test: Antimicrobial activity against Staphylococcus isolates biofilms assessed as change in optical density ratio of biofilms at 100 mg/litre at ambient temperature of 35 degC after 24 hrs relative to baseline; type: functional; outline: as §2
Staphylococcus [12] = test: Antimicrobial activity against Staphylococcus isolates biofilms assessed as change in optical density ratio of biofilms at 500 mg/litre at ambient temperature of 35 degC after 24 hrs relative to baseline; type: functional; outline: as §2
Staphylococcus [13] = test: Antimicrobial activity against Staphylococcus isolates biofilms assessed as change in optical density ratio of biofilms at 50 mg/litre at ambient temperature of 40 degC after 24 hrs relative to baseline; type: functional; outline: as §2
Staphylococcus [14] = test: Antimicrobial activity against Staphylococcus isolates biofilms assessed as change in optical density ratio of biofilms at 100 mg/litre at ambient temperature of 40 degC after 24 hrs relative to baseline; type: functional; outline: as §2
Staphylococcus [15] = test: Antimicrobial activity against Staphylococcus isolates biofilms assessed as change in optical density ratio of biofilms at 500 mg/litre at ambient temperature of 40 degC after 24 hrs relative to baseline; type: functional; outline: as §2
Staphylococcus [16] = test: Antimicrobial activity against Staphylococcus isolates biofilms assessed as change in optical density ratio of biofilms at 50 mg/litre at ambient temperature of 45 degC after 24 hrs relative to baseline; type: functional; outline: as §2
Staphylococcus [17] = test: Antimicrobial activity against Staphylococcus isolates biofilms assessed as change in optical density ratio of biofilms at 100 mg/litre at ambient temperature of 45 degC after 24 hrs relative to baseline; type: functional; outline: as §2
Staphylococcus [18] = test: Antimicrobial activity against Staphylococcus isolates biofilms assessed as change in optical density ratio of biofilms at 500 mg/litre at ambient temperature of 45 degC after 24 hrs relative to baseline; type: functional; outline: as §2
Staphylococcus [19] = test: Antimicrobial activity against Staphylococcus isolates biofilms assessed as decrease in bacterial load at 100 mg/litre at ambient temperature of 35 degC after 24 hrs relative to baseline; type: functional
Outline: (§3)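 24-h static biofilms of the staphylococcal isolates were exposed to drug for 24 h at 35, 40 or 45°C. Biofilms were not fixed but scraped off and resuspended in MHB, then serially diluted and 0.1 ml plated on blood agar, read after 48 h at 35°C in ambient air. Done in duplicate as mean log10 CFU/ml; log reduction was taken versus untreated biofilm.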

Staphylococcus [20] = test: Antimicrobial activity against Staphylococcus isolates biofilms assessed as decrease in bacterial load at 500 mg/litre at ambient temperature of 40 degC after 24 hrs relative to baseline; type: functional; outline: as §3
Staphylococcus [21] = test: Antimicrobial activity against Staphylococcus isolates biofilms assessed as decrease in bacterial load at 500 mg/litre at ambient temperature of 45 degC after 24 hrs relative to baseline; type: functional; outline: as §3
Staphylococcus [22] = test: Antimicrobial activity against Staphylococcus isolates biofilms assessed as decrease in bacterial load at 5 to 100 mg/litre at ambient temperature of […] after 24 hrs relative to baseline; type: functional, organism-based
Outline: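 Static 24-h biofilms of staphylococcal isolates (S. aureus, CoNS) and reference strains were grown at 35°C in calcium-supplemented MHB from a 1:100-diluted McFarland 0.5 inoculum. They were then exposed to drug at 5, 25 or 100 mg/liter for 24 h at 35, 40 or 45°C. Biofilms were scraped into MHB, serially diluted and plated on blood agar (35°C, 48 h), in duplicate, giving mean log10 CFU/ml against untreated.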

Staphylococcus [23] = test: Antimicrobial activity against Staphylococcus isolates biofilms assessed as change in optical density ratio of biofilms at 250 mg/litre at ambient temperature of 35 degC after 24 hrs relative to baseline; type: functional; outline: as §2
Staphylococcus [24] = test: Antimicrobial activity against Staphylococcus isolates biofilms assessed as change in optical density ratio of biofilms at 1000 mg/litre at ambient temperature of 35 degC after 24 hrs relative to baseline; type: functional; outline: as §2
Staphylococcus [25] = test: Antimicrobial activity against Staphylococcus isolates biofilms assessed as change in optical density ratio of biofilms at 250 mg/litre at ambient temperature of 40 degC after 24 hrs relative to baseline; type: functional; outline: as §2
Staphylococcus [26] = test: Antimicrobial activity against Staphylococcus isolates biofilms assessed as change in optical density ratio of biofilms at 1000 mg/litre at ambient temperature of 40 degC after 24 hrs relative to baseline; type: functional; outline: as §2
Staphylococcus [27] = test: Antimicrobial activity against Staphylococcus isolates biofilms assessed as change in optical density ratio of biofilms at 250 mg/litre at ambient temperature of 45 degC after 24 hrs relative to baseline; type: functional; outline: as §2
Staphylococcus [28] = test: Antimicrobial activity against Staphylococcus isolates biofilms assessed as change in optical density ratio of biofilms at 1000 mg/litre at ambient temperature of 45 degC after 24 hrs relative to baseline; type: functional; outline: as §2

| Structure (SMILES) | MIC [1] [µg/mL] | MIC (Staphylococcus aureus [2]) [µg/mL] | MIC (Staphylococcus aureus [3]) [µg/mL] | MIC [4] [µg/mL] | MIC (Staphylococcus [5]) [µg/mL] | MIC (Staphylococcus aureus [6]) [µg/mL] | MIC (Staphylococcus aureus [7]) [µg/mL] | MIC (Staphylococcus [8]) [µg/mL] | MIC [9] [µg/mL] | Activity (Staphylococcus [19]) | further results |
| --- | --- | --- | --- | --- | --- | --- | --- | --- | --- | --- | --- |
| Cn1nnnc1SCC1=C(C(=O)O)N2C(=O)[C@@H](NC(=O)[C@H](O)c3ccccc3)[C@H]2SC1 [CEFAMANDOLE] | 0.5 (≈ 1.08 µM) | 0.25 (≈ 0.541 µM) | 0.5 (≈ 1.08 µM) | 0.25 (≈ 0.541 µM) | 0.25 (≈ 0.541 µM) | 0.25 (≈ 0.541 µM) | 1 (≈ 2.16 µM) | 1 (≈ 2.16 µM) | 2 (≈ 4.32 µM) | inactive | Ratio (Staphylococcus [10]): 1.29; Ratio (Staphylococcus [11]): 1.12; Ratio (Staphylococcus [12]): 1.27; Ratio (Staphylococcus [13]): 1.07; Ratio (Staphylococcus [14]): 1.06; Ratio (Staphylococcus [15]): 0.62; Ratio (Staphylococcus [16]): 0.86; Ratio (Staphylococcus [17]): 0.63; Ratio (Staphylococcus [18]): 0.65; fold change (FC) (Staphylococcus [20]): 2; fold change (FC) (Staphylococcus [21]): 2 |
| CN[C@H](CC(C)C)C(=O)N[C@H]1C(=O)N[C@@H](CC(N)=O)C(=O)N[C@H]2C(=O)N[C@H]3C(=O)N[C@H](C(=O)N[C@H](C(=O)O)c4cc(O)cc(O)c4-c4cc3ccc4O)[C@H](O)c3ccc(c(Cl)c3)Oc3cc2cc(c3O[C@@H]2O[C@H](CO)[C@@H](O)[C@H](O)[C@H]2O[C@H]2C[C@](C)(N)[C@H](O)[C@H](C)O2)Oc2ccc(cc2Cl)[C@H]1O [VANCOMYCIN] | 2 (≈ 1.38 µM) | 0.5 (≈ 0.345 µM) | 0.5 (≈ 0.345 µM) | 1 (≈ 0.69 µM) | 0.75 (≈ 0.518 µM) | 0.5 (≈ 0.345 µM) | 0.5 (≈ 0.345 µM) | 2 (≈ 1.38 µM) | 2 (≈ 1.38 µM) | inactive | Activity (Staphylococcus [22]): inactive |
| C[C@@H]1O[C@@H]1P(=O)(O)O [FOSFOMYCIN] | 1 (≈ 7.24 µM) | 1 (≈ 7.24 µM) | 4 (≈ 29 µM) | 16 (≈ 116 µM) | 32 (≈ 232 µM) | 64 (≈ 464 µM) | 4 (≈ 29 µM) | 16 (≈ 116 µM) | 32 (≈ 232 µM) | inactive | Ratio (Staphylococcus [23]): 1.01; Ratio (Staphylococcus [24]): 0.78; Ratio (Staphylococcus [25]): 0.75; Ratio (Staphylococcus [26]): 0.65; Ratio (Staphylococcus [27]): 0.69; Ratio (Staphylococcus [28]): 0.63 |
